# Screening data from PubChem.
# TAAR1 ag: human TAAR1 agonism. activation, % at 3 µM. 360,000 compounds, 0.99% hits. CHO RD-HGA16 TAAR1, Fluo-8 calcium fluorescence; vehicle wells 0%, saturating PEA agonist 100%. Q96RJ0;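 active means activation above the mean activation of all test compounds in the run plus 3 SD, cut at about 38% in these data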
#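 Test system: RD-HGA16 (CHO) cells co-expressing Gα16 and hTAAR1 / Benchmarks: DMSO vehicle as 0%, PEA at EC100 as 100% / Repeats: no replicates (n 1) / Measure: % activation from peak over basal fluorescence ratio, DMSO-to-PEA scaled / Timing: 17-24 h plating, Fluo-8 75 min 37 °C, 30 min RT / Technique: kinetic Fluo-8 calcium fluorescence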
# OX1R antag-1: blocks the human orexin 1 receptor | OX1R-expressing cells, FRET antagonist read-out | inhibition, % at 6.6 µM | 330,000 compounds, 1.8% hits | O43613; in the data active means inhibition mostly above about 38%, no sharp cut-off; inactive means mostly below about 40%;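 further: 0% = agonist challenge alone and 100% = reference antagonist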
# Target sequence (O43613 whole entry, looked up): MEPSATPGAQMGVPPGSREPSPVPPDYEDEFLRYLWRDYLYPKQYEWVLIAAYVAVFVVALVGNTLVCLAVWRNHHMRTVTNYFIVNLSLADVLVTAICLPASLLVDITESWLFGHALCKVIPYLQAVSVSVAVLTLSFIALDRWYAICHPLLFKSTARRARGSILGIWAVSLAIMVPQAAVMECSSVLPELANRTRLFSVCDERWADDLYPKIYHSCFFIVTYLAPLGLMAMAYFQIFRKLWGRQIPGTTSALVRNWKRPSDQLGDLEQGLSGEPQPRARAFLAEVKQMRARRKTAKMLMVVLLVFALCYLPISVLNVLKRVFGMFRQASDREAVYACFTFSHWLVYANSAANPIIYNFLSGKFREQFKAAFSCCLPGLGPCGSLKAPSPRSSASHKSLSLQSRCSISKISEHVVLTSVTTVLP
# CHO parental Ca: signal in parental CHO cells, OX1R antagonist counter-screen. parental CHO-K1, ATP-induced calcium, Fluo-8 fluorescence. inhibition, % at 5.6 µM. 330,000 compounds, 0.63% hits. AID 463079;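 active means inhibition above that plate's mean sample inhibition plus 3 SD, cut at about 26% in these data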;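 further: 0% = ATP-challenged DMSO wells and 100% = DMSO wells without ATP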
#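 Assay system – parental CHO cells · Reagent – ATP stimulus · Detection – intracellular calcium via Fluo-8 no-wash fluorescent dye · Evaluation – percent inhibition of ATP-evoked calcium rise, normalized to controls · Controls – ATP wells versus no-ATP DMSO wells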
# OX1R antag-2: antagonists of human orexin 1 receptor; O43613; CHO/OX1R cells, Fluo-8 calcium fluorescence, orexin A; inhibition, % at 5 µM; 330,000 compounds, 0.43% hits;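 active means inhibition above its plate's threshold, mean inhibition of all tested compounds on the plate plus 3 SD, cut at about 37% in these data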;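 further: 0% = orexin A challenge wells and 100% = SB-334867-A antagonist wells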
# GPR7 antagonist: human neuropeptides B/W receptor 1 antagonism | inhibition, % at 4.4 µM | 290,000 compounds, 1.1% hits | P48145 | GPR7-expressing cells, fluorescence antagonist assay; in the data active means inhibition above about 16%, passing the limit was not always enough;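 further: cells stimulated with the agonist NPW; 0% = agonist with vehicle and 100% = vehicle without agonist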
# TAAR1 antag: antagonists of human TAAR1; Q96RJ0; CHO RD-HGA16 TAAR1, Fluo-8 calcium fluorescence, antagonist; inhibition, % at 3 µM; 360,000 compounds, 1.5% hits; AID 624466;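 active means inhibition above a per-plate cutoff, the mean inhibition of test compounds on that plate plus 3 SD, cut at about 49% in these data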;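 further: 0% = DMSO plus EC80 beta-PEA response and 100% = DMSO alone without agonist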
#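 System: RD-HGA16 CHO cells with stable hTAAR1 and Gα16 | Probe or stimulus: EC80 β-phenethylamine stimulus | Dosing: 3 µM, single point | Times: Dye loading 75 min at 37 °C, then 30 min room temperature | Measured by: Fluo-8 calcium-sensitive fluorescence | Read-out basis: % inhibition of agonist calcium response | Replicates: n of 1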
# * = called active by the depositor; / = no result shown. Rows were chosen to be rich in hits. Some 4.6% of all compounds tested hit in one or more screens of this group.
SMILES,TAAR1 ag,OX1R antag-1,CHO parental Ca,OX1R antag-2,GPR7 antagonist,TAAR1 antag
COc1cc(/C=N/NC(=O)c2ccc(COc3ccccc3Cl)o2)cc(Br)c1O,10,-7,6,-3,30*,44
Cc1c(Cl)cccc1NC(=S)N1CCCN(Cc2ccc(F)cc2)C1,14,17,33*,2,-4,20
CC(=O)Nc1ccc(NC(=O)C2CCCCN2S(=O)(=O)c2ccc(C(C)(C)C)cc2)cc1 (stereo not given),10,9,-10,-8,-16,55*
N#CC(/C(=N/S(=O)(=O)c1cccs1)c1ccccc1)c1nc2ccccc2[nH]1 (stereo not given),15,43*,-12,-18,4,30
Cc1ccc2nc(/C(C#N)=C\c3ccc(N4CCOCC4)o3)[nH]c2c1,43*,25,-1,-2,-16,21
COc1ccc(C)cc1NC(=O)C1CCCN1S(=O)(=O)c1ccccc1F (stereo not given),14,52*,-25,14,/,-17
Fc1cccc(NC(=S)NCCc2ccccc2)c1,29,30,1,-18,3,-13
O=c1[nH]c2cc([N+](=O)[O-])c([N+](=O)[O-])cc2[nH]c1=O,12,56*,1,0,-9,-3
CC(C)OC(=O)/C(=C\c1ccc2c(c1)c1ccccc1n2C)NC(=O)c1ccccc1,4,35,4,15,-7,50*
COCCCNC(=O)c1ccc(OC)c(OC2CCN(C(C)C)CC2)c1,7,9,-8,-6,-18,-18
COc1ccc(C(=O)OCC(=O)c2ccccc2)cc1S(=O)(=O)N1CCOCC1,8,8,8,-14,-2,-7
Cc1cc(N2CCNC[C@H]2C)ccc1N1CCS(=O)(=O)CC1,2,/,/,/,/,5
O=C(Nc1nc(-c2ccccc2Cl)cs1)c1cccnc1,41*,15,-15,-14,-5,8
O=C1Nc2ccccc2S/C1=C/c1cccs1,-2,61*,-8,-5,-12,-17
O=C(Nc1ccccc1C(=O)OCC(=O)c1c[nH]c2ccccc12)c1ccco1,6,50*,-1,12,0,48
CC(=O)N1CCN(c2ccccc2NC(=O)COc2ccc(Cl)cc2Cl)CC1,30,37,-8,-23,19*,40
CCOc1ccccc1NC(=O)NCCC1=CCCCC1,-1,20,-16,-21,-16,-8
O=[N+]([O-])c1cc2c(cc1/C=N/n1cnnc1)OCO2,8,77*,-6,6,-13,10
N#CC(c1c(Cl)cccc1N1CCCCC1)N1CCCCC1 (stereo not given),0,/,/,/,/,-4
COc1ccc(OCc2nn3c(Cn4cnc5ccccc54)nnc3s2)cc1,12,8,-9,4,-8,7
O=c1cc(-c2ccccc2Cl)oc2c(NS(=O)(=O)c3cccs3)ccc(O)c12,1,73*,-11,16,/,40
O=C(N/N=C/C(Cl)=C/c1ccc([N+](=O)[O-])cc1)C(=O)Nc1cccc(C(=O)O)c1,2,66*,3,-17,-5,-32
CCC(C)NC(=O)c1cc(-c2ccc(OC)cc2)on1 (stereo not given),8,11,-4,4,-9,-18
Cc1ccc(-c2nc3ccccc3s2)cc1S(=O)(=O)N1CCOCC1,11,15,-4,-20,-4,4
CCOC(=O)C1(Cc2ccc(Cl)cc2)CCN(C(C)Cc2ccc(O)c(OC)c2)CC1 (stereo not given),21,15,38*,-15,6,26
SMILES,TAAR1 ag,OX1R antag-1,CHO parental Ca,OX1R antag-2,GPR7 antagonist,TAAR1 antag
CCC(=O)N/C(=N/c1nc(C)cc(C)n1)Nc1ccccc1,-3,13,-26,-14,19,-6
Cc1ccc(S(=O)(=O)N(C)[C@H]2C[C@H]3c4cc(-c5ccc6c(c5)OCO6)ccc4CCN3C[C@H]2[C@H](C)O)cc1,1,/,/,/,/,-32
CCOC(=O)/C=C1\SCC(=O)N1CCOc1cccc(Br)c1,7,20,-8,-16,16,-12
O=C1/C(=C\c2c(NCCOCCO)nc3ccccn3c2=O)SC(=S)N1Cc1ccco1,41*,-6,34*,37,6,62*
Cc1c(=O)n(OCc2ccccn2)c2ccccc2[n+]1[O-],13,68,-3,-16,-14,-6
CCN(CC(=O)NCc1cccs1)C(=O)c1ccc(S(=O)(=O)N(C)c2ccccc2)cc1,4,4,-9,-10,/,16
COc1cccc(CNC(=O)CC2C(=O)NCCN2CCCc2ccccc2)c1 (stereo not given),19,20,-20,-29,-1,-15
O=C1NC[C@H](c2ccccc2)OC(=O)[C@@H](Cc2ccc(F)cc2)CC/C=C/C[C@@H]1CC(=O)N(CCO)Cc1ccccc1,18,20,-17,11,/,44
Cc1ccc(OCCCC(=O)N(C)CC(=O)Nc2ccccc2Br)cc1,0,12,-21,-17,/,-13
O=C(Nc1ccc(F)cc1)c1ccccc1F,9,-1,-8,4,-7,-2
COc1cc2ccccc2cc1C(=O)Nc1ccc(Cc2ccncc2)cc1,19,21,38*,45*,2,41
CCOCCCNC(=O)C(c1ccc(OC)cc1)N(Cc1ccc2c(c1)OCO2)C(=O)c1ccccn1 (stereo not given),6,17,-13,-24,-7,-4
Cc1cc(S(=O)(=O)NCc2ccccc2)ccc1OCC(=O)Nc1cccc([N+](=O)[O-])c1,9,84*,49*,53*,5,41
CC(NC(=O)CSc1nnc(CC(=O)Nc2ccc(Cl)c(Cl)c2)n1C)c1ccccc1 (stereo not given),42*,4,6,-5,0,44
C[C@@H]1NC(=O)[C@H](CCCN=C(N)N)NC(=O)c2cc([N+](=O)[O-])cc(I)c2OCC[C@@H](C(=O)NC(CC(=O)O)C(N)=O)NC1=O (stereo not given in full),/,15,2,-9,-3,/
O=C1NC[C@@H](c2ccccc2)OC(=O)[C@@H](Cc2ccc(F)cc2)C/C=C\C[C@@H]1CC(=O)N(CCO)Cc1ccccc1,38*,12,-19,-11,/,69*
COc1ccc(CNC(=O)Nc2nc(C(N)Cc3ccc(Cl)cc3)cs2)cc1 (stereo not given),50*,/,/,/,/,66*
O=C(CSCc1cccc(Br)c1)N=Nc1c(O)[nH]c2ccccc12,2,51*,-16,5,-7,12
Nc1ccc2c(c1)C(=O)c1cc([N+](=O)[O-])ccc1-2,-1,/,/,/,/,-4
OCCNc1ncnc2c1cnn2Cc1ccccc1,2,/,/,/,-9,7
Cc1cc(C)c(S(=O)(=O)c2ccccc2C)c(SCC(C)C)n1,9,16,57*,27,-7,-2
Cc1ccccc1C(=O)N(C)[C@H]1C[C@H]2c3[nH]c4c(-c5ccc6c(c5)OCO6)cccc4c3CCN2C(=O)[C@H]1[C@H](C)O,1,/,/,/,/,-19
Cc1ccc(/C=C/c2ccc(N(C)C)cc2)[n+](C)c1,1,39*,15,-8,0,11
C=CCN1C(=O)c2n[nH]c(COC)c2C1c1ccc(C)cc1 (stereo not given),0,/,/,/,/,-23
O=C(COC(=O)c1ccc(F)cc1F)Nc1ccc(S(=O)(=O)N2CCOCC2)cc1,2,/,/,/,/,3
